This note sets out measurements from ChEMBL document CHEMBL1137390, “Structure-based design of potent small-molecule inhibitors of anti-apoptotic Bcl-2 proteins” (J Med Chem, 2006).

Assay [1] deals with T1, Apoptosis regulator Bcl-2 (Homo sapiens, UniProt P10415). Nature of the assay: Displacement of FAM-Bid from human Bcl2 by FP assay. An outline of the steps:
(§1)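 Competitive fluorescence-polarization binding assay against the recombinant anti-apoptotic protein. Values are reported as Ki ± SD from three to seven independent experiments per compound.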

For assay [2], the target named is T1, Apoptosis regulator Bcl-2. Nature of the assay: Binding affinity to human Bcl2 by ELISA. (An ELISA detects its analyte on a solid surface through an enzyme-linked reagent.)
Assay [3] relates to PC-3. Briefly: Induction of apoptosis in human PC3 cell at 20 uM by TUNEL assay. Type of assay: functional. In a few lines: (§2)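 PC-3 prostate cancer cells were exposed to compound for 4 days, with an untreated control included. Apoptosis was scored by TUNEL using flow cytometry: the BrdU-FITC-positive fraction (M1 marker) is given as the percentage of apoptotic cells.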
In assay [4] the target is Induced myeloid leukemia cell differentiation protein Mcl-1 (Homo sapiens, UniProt Q07820). Briefly: Displacement of FAM-Bid from human Mcl1 by FP assay.
For another assay, the target named is Bcl-2-like protein 1 (Homo sapiens, UniProt Q07817). Nature of the assay: Displacement of FAM-Bak from human Bcl-xL by FP assay. An outline of the steps: as §1
Assay [5] concerns PC-3. Briefly: Induction of apoptosis in human PC3 cell at 5 uM by TUNEL assay. In kind it is functional. An outline of the steps:
as §2

The subject of assay [6] is PC-3. Nature of the assay: Induction of apoptosis in human PC3 cell at 1.25 uM by TUNEL assay. Type of assay: functional. An outline of the steps: as §2

Molecules are shown by their SMILES.

Sequence of Induced myeloid leukemia cell differentiation protein Mcl-1 (Q07820 whole entry): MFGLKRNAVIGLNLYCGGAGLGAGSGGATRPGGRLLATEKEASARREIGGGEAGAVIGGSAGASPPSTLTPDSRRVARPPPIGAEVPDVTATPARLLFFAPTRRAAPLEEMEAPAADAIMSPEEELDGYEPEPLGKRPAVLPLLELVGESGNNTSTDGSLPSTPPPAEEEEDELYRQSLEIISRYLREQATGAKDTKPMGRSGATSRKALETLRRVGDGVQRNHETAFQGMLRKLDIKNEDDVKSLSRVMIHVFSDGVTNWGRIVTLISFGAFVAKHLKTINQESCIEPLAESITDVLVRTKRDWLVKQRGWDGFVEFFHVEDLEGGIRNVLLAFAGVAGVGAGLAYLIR
Sequence of Bcl-2-like protein 1 (Q07817 whole entry): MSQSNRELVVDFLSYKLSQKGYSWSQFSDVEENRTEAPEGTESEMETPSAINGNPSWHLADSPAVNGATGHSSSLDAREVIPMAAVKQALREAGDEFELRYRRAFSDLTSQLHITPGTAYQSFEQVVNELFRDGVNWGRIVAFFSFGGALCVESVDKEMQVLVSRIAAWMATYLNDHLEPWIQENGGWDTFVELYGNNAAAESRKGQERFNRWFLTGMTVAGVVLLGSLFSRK
T1 sequence (P10415 whole entry): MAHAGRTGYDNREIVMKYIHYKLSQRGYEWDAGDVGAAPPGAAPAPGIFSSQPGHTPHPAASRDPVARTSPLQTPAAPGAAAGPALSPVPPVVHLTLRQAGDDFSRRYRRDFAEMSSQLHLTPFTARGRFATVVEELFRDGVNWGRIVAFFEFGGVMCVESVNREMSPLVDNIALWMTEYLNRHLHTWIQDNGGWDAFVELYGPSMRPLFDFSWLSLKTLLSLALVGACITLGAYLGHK

With `O=C(Nc1ccccc1)c1cc(Cc2ccccc2)c(O)c(O)c1O`, the Ki (in general, the dissociation constant of the complex between target and ligand, obtained from inhibition or displacement) in assay [1] is 8300 nM. Also, in assay [2], the IC50 (usually the point on the concentration scale where inhibition reaches its midpoint) is 7200 nM.

Compound `O=C(Nc1ccc(S(=O)(=O)c2ccccc2)cc1)c1cc(Cc2ccccc2)c(O)c(O)c1O` registered an inhibitory constant (Ki) in assay [1] of 930 nM. Also, in assay [2], the half-inhibitory concentration (IC50) was 1600 nM.

For `COc1c(Cc2ccccc2C(C)C)cc(C(=O)Nc2ccc(S(=O)(=O)c3ccccc3C(C)(C)C)cc2)c(OC)c1OC`, the inhibition constant (Ki) in assay [1] was determined as 25000 nM. The Activity in the assay with PC-3 [3] is 1.2%.

In assay [4], `CC[C@H](C)[C@H](NC(=O)[C@H](CC(N)=O)NC(=O)[C@H](CCCN=C(N)N)NC(=O)[C@@H](NC(=O)[C@@H](NC(=O)[C@H](CC(=O)O)NC(=O)[C@H](CCC(=O)O)NC(=O)[C@@H](N)CCC(N)=O)[C@@H](C)CC)[C@@H](C)CC)C(=O)N[C@@H](C)C(=O)N[C@@H](CCCN=C(N)N)C(=O)N[C@@H](Cc1c[nH]cn1)C(=O)N[C@@H](CC(C)C)C(=O)N[C@@H](C)C(=O)N[C@@H](CCC(N)=O)C(=O)N[C@H](C(=O)NCC(=O)N[C@@H](CC(=O)O)C(=O)N[C@@H](CO)C(=O)N[C@@H](CCSC)C(=O)N[C@@H](CC(=O)O)C(=O)N[C@@H](CCCN=C(N)N)C(=O)O)C(C)C` came in with a 50% inhibitory concentration (IC50) of 52 nM and an inhibitory constant (Ki) of 12 nM.

For the compound `Cc1cc2c(C(C)C)c(O)c(O)c(C=O)c2c(O)c1-c1c(C)cc2c(C(C)C)c(O)c(O)c(C=O)c2c1O` [GOSSYPOL], the Ki on Bcl-2-like protein 1 was determined as 480 nM; in assay [4], 180 nM.

Turning to `CC(C)c1ccccc1Cc1cc(C(=O)Nc2ccc(S(=O)(=O)c3ccccc3C(C)(C)C)cc2)c(O)c(O)c1O`, the inhibitory constant (Ki) was 290 nM in assay [1], 1110 nM on Bcl-2-like protein 1 and 260 nM in assay [4]. In addition, the Activity worked out at 89.5% with PC-3 [5] and 11.2% in the assay with PC-3 [6]. The values for the concentration for half-maximal inhibition (IC50) (in assay [2]; on Bcl-2-like protein 1; in assay [4]) were 700 nM, 6580 nM and 1030 nM, respectively.

In the case of `CC(C)c1cc(C(=O)Nc2ccccc2)c(O)c(O)c1O`, the inhibition constant Ki in assay [1] was determined as 24100 nM. In assay [2], this compound returned an IC50 of 53100 nM.
